This is a sample that favours compounds with a hit; in the whole collection about 2.4% have one here.
LMPTP block – LMPTP (human) inhibition; 360,000 compounds, 0.22% hits; inhibition, % at 20 µM; recombinant LMPTP-A, OMFP fluorogenic substrate, fluorescence intensity;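 active = compounds that cut the enzyme signal by at least half of the control window in the single-dose screen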;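 note: plate controls were DMSO wells with enzyme plus substrate for no effect and substrate without enzyme for full effect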
Target sequence (P24666 whole entry, looked up): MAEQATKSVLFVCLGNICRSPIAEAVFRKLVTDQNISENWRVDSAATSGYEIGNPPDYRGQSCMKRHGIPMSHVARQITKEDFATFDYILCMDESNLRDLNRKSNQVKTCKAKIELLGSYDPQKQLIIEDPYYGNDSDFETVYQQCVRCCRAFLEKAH
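Assay system: LMPTP-A phosphatase enzyme | Input: 0.625 nM enzyme | Also added: Fluorogenic phosphatase substrate OMFP at 400 µM final | Compound dosing: One test concentration per compound, 20 µM, with 3% DMSO overall | Schedule: 50 min enzyme reaction at room temperature, protected from light | Signal: Fluorescence intensity | Benchmarks: no-enzyme and uninhibited controls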
SUMO1-SIM PPI – modulators of human SUMO1-mediated protein-protein interactions; P63165; SUMO1 binding to a labelled peptide, TR-FRET, 1 h; inhibition, % at 20 µM; 360,000 compounds, 0.33% hits; AID 602429; in the data active = inhibition above about 37%
Target sequence (P63165 whole entry, looked up): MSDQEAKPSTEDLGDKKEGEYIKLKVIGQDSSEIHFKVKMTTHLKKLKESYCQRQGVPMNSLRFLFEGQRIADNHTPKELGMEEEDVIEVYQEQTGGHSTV
DNMT1 block – DNMT1 (human) enzyme inhibition. DNMT1 molecular beacon, Hinp1I cleavage, fluorescence. 360,000 compounds, 0.83% hits. inhibition (reported as % activation of signal), % at 10 µM; in the data active = inhibition above about 50%
STEP block – STEP (human) phosphatase inhibition. P54829. recombinant STEP, OMFP fluorogenic substrate, fluorescence. inhibition, % at 20 µM. 360,000 compounds, 0.25% hits. AID 588621;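 active = inhibition at 20 µM, scaled per plate between control wells, above about 37%, limit read from the data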;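 note: 0% = DMSO with enzyme and substrate and 100% = substrate only without enzyme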
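Test system: STEP tyrosine phosphatase / Reagent: OMFP at 25 µM / Doses: 20 µM, 1% DMSO / Read-out: percent inhibition scaled to no-enzyme and uninhibited-enzyme controls, plate-pattern corrected / Detection: FITC-channel fluorescence of OMFP product / Medium: Bis-Tris buffer pH 6.0, 2.5 mM DTT, 0.005% Tween 20 / Schedule: 20 min at room temperature, dark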
NadD block – blocks S. aureus nicotinate mononucleotide adenylyltransferase; purified NadD enzyme, colorimetric absorbance read-out; inhibition, % at 20 µM; 360,000 compounds, 0.78% hits; AID 602399; in the data active = inhibition above about 26%
Scp-1 inhibitor – blocks human Scp-1 phosphatase activity. Q9GZU7. 340,000 compounds, 0.88% hits. inhibition, % at 20 µM. Recombinant Scp1, phosphopeptide, malachite green phosphate absorbance;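 active = inhibition above about 50% at 20 µM, limit read from the data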;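 note: plate controls were DMSO wells with enzyme for no effect and wells lacking enzyme for full effect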
Target sequence (Q9GZU7 76-261 limits assumed): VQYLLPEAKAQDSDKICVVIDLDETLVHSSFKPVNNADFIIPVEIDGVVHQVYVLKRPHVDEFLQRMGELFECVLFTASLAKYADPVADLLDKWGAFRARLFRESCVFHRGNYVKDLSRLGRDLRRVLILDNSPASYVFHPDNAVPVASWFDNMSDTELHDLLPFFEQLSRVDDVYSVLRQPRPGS
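Test system – truncated SCP-1 phosphatase (76-261aa) · Reagent – Phosphorylated 17-residue peptide substrate · Incubation – 45 min room-temperature reaction, 5 min colour, 30 min stabiliser · Detection – colorimetric phosphate reagent with accelerator and stabiliser, absorbance at 630 nm · Measure – % inhibition at 20 µM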
* = called active by the depositor; . = no result given.

SMILES	LMPTP block	SUMO1-SIM PPI	DNMT1 block	STEP block	NadD block	Scp-1 inhibitor
ClC1=C(Cl)C2(Cl)C3C(Cl)C=CC3C1(Cl)C2(Cl)Cl (configuration not stated)	0	8	2	-3	7	-6
N#Cc1c(/N=C/c2c(O)n(Cc3ccco3)c(=O)[nH]c2=O)sc2c1CCCC2	3	5	67*	7	6	43
CNc1ccc2oc(C[C@H]3O[C@@]4(CC[C@H]3C)O[C@H]([C@H](C)C(=O)c3ccc[nH]3)[C@H](C)C[C@H]4C)nc2c1C(=O)O	4	6	14	4	59*	-9
O=C(CF)NC(NC(=S)Nc1ccccc1O)C(Cl)(Cl)Cl (configuration not stated)	-2	-6	2	0	6	6
O=C(O)CC1OCC=C2CN3CCC45C6=CC(=O)C(=O)C([N+](=O)[O-])=C6NC4C1C2CC35 (configuration not stated)	15	30	58*	18	22	21
O=c1c2ccccc2[se]n1-c1ccccc1	0	-7	-2	-3	6	101*
CCOC(=O)C1CCN(/C=C2/C(=O)NC(=O)N(Cc3ccco3)C2=O)CC1	2	11	29	6	3	66*
CCOC(C(=O)OCCC[N+](C)(CC)CC)(c1ccccc1)c1ccccc1	-3	-6	2	-1	-3	3
COc1ccc(/C=C/C2=CCN(C)CC2)cc1	-1	-9	-4	-2	-9	-8
O=C1NC(=O)N(Cc2ccco2)C(=O)/C1=C/C=C/c1ccco1	23	92*	97*	40*	19	81*
CC[N+]12CCC(CC1)C(=C(c1ccccc1)c1ccccc1)C2	-2	1	4	-2	0	9
Nc1c(C(=O)NC2CCCC2)c2nc3ccccc3nc2n1CC1CCCO1 (configuration not stated)	8	41*	47	0	-7	6
O=C1NC(=O)C(=Cc2cn(CCOc3ccc4c(c3)OCO4)c3ccccc23)C(=O)N1	3	1	31	-17	43*	-2
COc1ccc(-n2c(Cc3cccc([N+](=O)[O-])c3)nc3ccccc3c2=O)cc1	0	-5	1	-2	5	5
CS(=O)(=O)N1Cc2ccccc2-n2nncc2C1	0	5	3	-3	5	0
Fc1cccc(C2NCCc3[nH]cnc32)c1 (configuration not stated)	-6	1	-1	-2	-1	-13
Cc1ccc(N2C(=O)NC(=O)/C(=C\c3cc(C)n(-c4cc(C(=O)O)cc(C(=O)O)c4)c3C)C2=O)cc1	-1	12	41	5	-2	51*
CCOC(=O)[C@]1(C#N)[C@@H]2C=CC(C(C)=O)=CN2[C@@H](C(N)=O)[C@@H]1c1ccsc1	0	67*	-5	4	8	-5
N#CC(C#N)=NNc1ccc(S(N)(=O)=O)cc1	57*	31	46	2	41*	12
CN(C)C1C(=O)C(C(N)=O)=C(O)C2(O)C(=O)C3=C(O)c4c(O)cccc4C(C)(O)C3C(O)C12 (configuration not stated)	52*	8	53*	6	1	16
COc1ccc(OC)c(N2C(=O)NC(=O)/C(=C/c3ccc([N+](=O)[O-])s3)C2=O)c1	4	47*	21	5	16	5
CCOc1cc(C=C2C(=O)NC(=O)NC2=O)ccc1OCC(=O)N1CCOCC1	-1	-3	-12	-3	0	-3
CN1C(=O)N(C)C(=O)C2(Cc3cc(NC(=O)c4ccccc4Cl)ccc3N3CCCC32)C1=O (configuration not stated)	4	6	-15	0	12	-5
Cn1c(O)c(C2=NN(C(=O)CCl)C(c3ccccc3)C2)c(=O)n(C)c1=O (configuration not stated)	0	-1	4	2	5	-4
C=CCn1c(O)c(C(CC)=Nc2ccc(C(=O)O)cc2)c(=O)[nH]c1=O	-2	1	2	2	-2	-2
SMILES	LMPTP block	SUMO1-SIM PPI	DNMT1 block	STEP block	NadD block	Scp-1 inhibitor
Cc1ccc(OCCOc2cccc(C=C3C(=O)NC(=O)NC3=O)c2)c(C)c1	2	8	52*	2	2	-2
COc1cc(CN2CCNCC2)cc(OC)c1OC	-4	7	0	-2	3	-2
CN1C(=O)/C(=C/C=C/c2ccco2)C(=O)NC1=S	12	54*	94*	36	4	98*
O=C1NC(=O)N(Cc2ccccc2)C(=O)/C1=C\C=C\c1ccco1	3	15	45	4	2	-1
COc1ccc(OC)c(N2C(=O)/C(=C/c3ccco3)C(=O)NC2=S)c1	.	.	.	.	.	89*
Cc1ccc(N2C(=O)NC(=O)/C(=C\C=C\c3ccco3)C2=O)cc1	0	0	28	0	1	2
Cc1ccccc1-n1c(C)cc(/C=C2/C(=O)NC(=O)N(Cc3ccco3)C2=O)c1C	2	1	30	3	16	-3
O=C1NC(=O)N(CCc2ccc(F)cc2)C(=O)/C1=C\C=C\c1ccccc1	0	24	9	-2	36*	-5
NC(N)=N/N=C/c1ccc(N(c2ccccc2)c2ccccc2)cc1	4	100*	14	13	13	-1
Cc1nc2c(=O)n(C)c(=O)nc-2n(C)n1	73*	29	128*	79*	-3	0
Cc1ccc(N2C(=O)NC(=O)/C(=C\C=C\c3ccco3)C2=O)cc1C	0	3	66*	0	2	0
Clc1ccc(C2NCCc3[nH]cnc32)cc1 (configuration not stated)	-2	41*	-4	2	-10	-11
CC1Oc2cc3c(-c4c(O)cc(O)c5c(O)c6c(cc45)OC(C)C(C)C6=O)c(O)cc(O)c3c(O)c2C(=O)C1C (configuration not stated)	13	43*	60*	5	36*	10
CSc1nc(C)c(Br)c(N2CC2)n1	2	8	5	3	4	3
COC(=O)C1=C(c2ccc(F)cc2F)C[C@@H]2CC[C@H]1N2C(=O)NCCOc1ccc(OC)cc1	1	-3	-1	-3	-2	1
COc1ccc(-c2nc3ccccc3n2OC(=O)N(C)C)cc1	0	6	-1	4	-3	-5
C=CCn1cc(C=C2C(=O)NC(=O)NC2=O)c2ccccc21	0	-19	7	-9	2	31
Cc1ccc(OCCn2cccc2/C=C2/C(=O)NC(=O)N(Cc3ccco3)C2=O)cc1	3	17	61*	4	9	4

Source: PubChem
